These results are taken from the array DNA melting data of Ke et al. (doi:10.1101/2024.01.08.574731).

Series [1] can be described thus: melting temperature; fluorescence melt of hairpins on a sequencing array, two-state fit, raised by 9.35 °C to match UV melts. The following applies: sodium 0.088 M. A digest of the protocol: (§1)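 Melting temperature and folding enthalpy were obtained by bootstrapped two-state fitting. Fits used Cy3 fluorescence of library hairpins with annealed Cy3 and quencher oligos on a sequenced MiSeq flow cell, imaged in 50 mM Na-HEPES pH 8.0, 25 mM NaCl in 2.5 °C steps up to 60 °C and normalised to pre-quench Cy3 and control constructs. Four replicates were combined by inverse-variance weighting, and fitted temperatures were raised by 9.35 °C to match UV melts.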

Series [2] is described as follows: folding enthalpy; higher = less favourable; fluorescence melt of hairpins on a sequencing array, two-state fit. The following applies: sodium 0.088 M. A digest of the protocol:
as §1

Take GGGGTCGAAAGACGGCCC ((((((....)))..))): the Tm in series [1] was found to be 48.9 °C. Besides, the folding enthalpy in series [2] was -22.1 kcal/mol.

With GTCGTCGAAAGACAGAC ((((((....))).))), the Tm in series [1] was 51.6 °C. In addition, in series [2], the folding enthalpy is -26.7 kcal/mol.

For GATCAACTGTTGATC ((((((...)))))), the Tm in series [1] turned out to be 44.2 °C. For the same sequence, the folding enthalpy in series [2] was -36.1 kcal/mol.

Consider GATCCGTCTACGGATC ((((((....)))))), for which the Tm in series [1] was 63.7 °C. Moreover, the folding enthalpy in series [2] is -45.5 kcal/mol.

In the case of GCCTATGGAAACATGGGC (((.(((....))).))), the Tm in series [1] amounted to 51.7 °C. Besides, the folding enthalpy in series [2] is -46.6 kcal/mol.

Consider GATCGTTTGTACGATC ((((((....)))))), for which, in series [1], the Tm was found to be 56 °C. Besides, the folding enthalpy in series [2] is -37.3 kcal/mol.

For the sequence GGACTTGAAAAAGTCC ((((((....)))))), the Tm in series [1] turned out to be 58.2 °C. Further, the folding enthalpy in series [2] is -41.9 kcal/mol.

For the sequence GATCGGCCACCGATC ((((((...)))))), the Tm in series [1] came to 55.1 °C. In addition, in series [2], the folding enthalpy is -31.7 kcal/mol.

For GCGAAATGTCGC ((((....)))), the Tm in series [1] was 44.8 °C. Moreover, in series [2], the folding enthalpy was -18.6 kcal/mol.

In the case of GTATAGTCGAAAGACTAC (((..(((....)))))), in series [1], the Tm is 32.6 °C. In addition, the folding enthalpy in series [2] is -11.9 kcal/mol.

As to GATCGAGCCATCGATC ((((((....)))))), the Tm in series [1] came out at 59.2 °C. Besides, the folding enthalpy in series [2] was -39.7 kcal/mol.

For GGCCATTCGAAAGAAGCC (((..(((....)))))), the Tm in series [1] was 33.1 °C. Further, the folding enthalpy in series [2] is -19.9 kcal/mol.

Turning to GATCACAACTGTGATC ((((((....)))))), the Tm in series [1] was 58.9 °C. For the same sequence, the folding enthalpy in series [2] was -37.4 kcal/mol.

In the case of GTCCACGAAAGTGCGAC ((((((....))).))), in series [1], the Tm worked out at 50.9 °C. In series [2], the folding enthalpy is -22.8 kcal/mol.

GCGAAGCGAAAGCCTCGC ((((.((....)).)))): the Tm in series [1] was determined as 57.8 °C. The folding enthalpy in series [2] is -18.5 kcal/mol.

Turning to GCAATCGGAAACGATCGC ((.((((....)))).)), in series [1], the Tm stood at 47.2 °C. Also, the folding enthalpy in series [2] is -36.4 kcal/mol.

On to GAGTTTGAAAAAACTC ((((((....)))))), for which the Tm in series [1] is 50.8 °C. For the same sequence, in series [2], the folding enthalpy is -32.2 kcal/mol.

GTACCGTCGAAAGACTAC (((..(((....)))))): the Tm in series [1] came to 25.7 °C. The folding enthalpy in series [2] is -8.88 kcal/mol.

On to CGTTGACGGAAACGTACG (((..(((....)))))), for which, in series [1], the Tm amounted to 43.2 °C. In addition, the folding enthalpy in series [2] was -18.8 kcal/mol.

For the sequence GCAGACGGAAACGTCTAC (.(((((....))))).), the Tm in series [1] turned out to be 42.7 °C. Besides, in series [2], the folding enthalpy was -14.1 kcal/mol.

On to GCGTGTGGAAACACACAC (.(((((....))))).), for which, in series [1], the Tm was found to be 44.4 °C. Besides, the folding enthalpy in series [2] is -13.7 kcal/mol.

As to GTCCATGGAAACACGGAC ((((.((....)).)))), in series [1], the Tm was 42.1 °C. Further, in series [2], the folding enthalpy was -25 kcal/mol.

In the case of CGTCTCGGAAACGACACG (((.(((....))).))), the Tm in series [1] worked out at 35.5 °C. Besides, the folding enthalpy in series [2] was -31.2 kcal/mol.

Turning to GAAGTACGAAAGTAGTTC (((.(((....))).))), the Tm in series [1] was 46.8 °C. In addition, the folding enthalpy in series [2] is -34.8 kcal/mol.

With GATCTTGCGAAGATC ((((((...)))))), the Tm in series [1] was found to be 42.8 °C. For the same sequence, the folding enthalpy in series [2] was -23.7 kcal/mol.

For the sequence GCCCCGCGAAAGCATGGC (((..((....))..))), the Tm in series [1] was determined as 45.4 °C. For the same sequence, the folding enthalpy in series [2] is -17.4 kcal/mol.

As for GCTTCGCGAAAGCGCCGC ((..(((....)))..)), the Tm in series [1] amounted to 44.7 °C. Also, in series [2], the folding enthalpy was -12.2 kcal/mol.

Consider GACGGAGAAATCCGTC ((((((....)))))), for which the Tm in series [1] is 59.1 °C. Besides, in series [2], the folding enthalpy is -38.5 kcal/mol.

GATCGGCTCTCCGATC ((((((....)))))): in series [1], the Tm turned out to be 55.4 °C. For the same sequence, in series [2], the folding enthalpy is -47.3 kcal/mol.

As for GCCTACACGAAAGTGGGC (((..(((....)))))), the Tm in series [1] worked out at 50.5 °C. In addition, the folding enthalpy in series [2] is -22.2 kcal/mol.

Turning to GTTGCCGAAAGGCAAAAC ((((((....)))..))), the Tm in series [1] worked out at 42.5 °C. Also, the folding enthalpy in series [2] was -9.67 kcal/mol.

Regarding GCAGCGCGAAAGCCATGC (((..((....))..))), the Tm in series [1] came out at 45.1 °C. For the same sequence, the folding enthalpy in series [2] was -14.9 kcal/mol.

For CCTCGGAAACGAGG (((((....))))), in series [1], the Tm turned out to be 55.7 °C. In addition, in series [2], the folding enthalpy was -25.8 kcal/mol.

As to GCAAAGCGAAAGCATCGC ((.(.((....)).).)), the Tm in series [1] worked out at 35.4 °C. Besides, the folding enthalpy in series [2] was -10.8 kcal/mol.

For the sequence GATCCATAACTGGATC ((((((....)))))), in series [1], the Tm turned out to be 48.1 °C. For the same sequence, the folding enthalpy in series [2] is -33.9 kcal/mol.

On to GATCCCAACGGGGATC ((((((....)))))), for which the Tm in series [1] stood at 59.4 °C. Further, the folding enthalpy in series [2] was -30.9 kcal/mol.

For the sequence GTGGGCGAAAGCCCTCAC ((((((....)))..))), in series [1], the Tm was determined as 39.5 °C. Also, the folding enthalpy in series [2] is -8.43 kcal/mol.
